Results taken from publication PMC6525002 (Cancer Management and Research, 2019).
“And” between values parts separate entries of the source, which are not always exact repeats. Equal values may be shown once.

What was measured:
[1] = Phase Ib pharmacokinetics, single dose; assay type: in vivo, human
In short: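 Blood collected on Day 1 at 0.05 h before the first oral dose and 0.5, 1, 1.5, 2, 4, 6, 8, 10, 12 and 24 h after. Test compound quantified by LC-MS using multiple reaction monitoring, LLOQ 1 ng/mL. Cmax, AUC, CL, t1/2 and related parameters were derived from individual concentration-time profiles and summarised descriptively.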

[2] = Phase Ib pharmacokinetics, multi-dosing; assay type: in vivo, human
In short: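 Oral test compound, flat doses twice daily for 28 days. Plasma sampled before the first daily dose on Days 8, 9, 10, 22 and 29. On Day 15, sampling ran 0.05 h predose and 0.5, 1, 1.5, 2, 4, 6, 8, 10 and 12 h post-dose. Assay by LC-MS with multiple reaction monitoring, LLOQ 1 ng/mL. Parameters were calculated from individual concentration-time profiles.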

[3] = system: advanced NSCLC with EGFR gene mutations; test: Phase Ib clinical antitumor activity; assay type: in vivo, human
[4] = system: patients; test: Ongoing study exploring higher simotinib doses; assay type: in vivo, human; details: 800 mg, 3 patients
[5] = system: EGFR; details: read-out: half maximal inhibitory concentration on EGFR; in vitro; cited from earlier work
[6] = system: human A431 tumor cells; details: in vitro, cells with high expression of EGFR; cited from earlier work
[7] = system: EGFR phosphorylation; details: in vivo, preclinical; cited from earlier work
[8] = 12 healthy volunteers, cited from earlier work
[9] = single dose 100 mg, N=2, mean ± SD
[10] = single dose 200 mg, N=3, mean ± SD
[11] = single dose 300 mg, N=3, mean ± SD
[12] = single dose 400 mg, N=15, mean ± SD
[13] = single dose 500 mg, N=12, mean ± SD
[14] = single dose 650 mg, N=6, mean ± SD
[15] = multi-dosing 100 mg twice daily, N=2
[16] = multi-dosing 100 mg twice daily, N=2, mean±SD
[17] = multi-dosing 200 mg twice daily, N=3, mean±SD
[18] = multi-dosing 300 mg twice daily, N=3, mean±SD
[19] = multi-dosing 400 mg twice daily, N=15, mean±SD
[20] = multi-dosing 500 mg twice daily, N=12, mean±SD
[21] = multi-dosing 650 mg twice daily, N=6, mean±SD

simotinib
bioavailability ([1]; orally administered): good bioavailability
Tmax ([1]; single dose 100 mg, N=2): 1.8 (1.5–2.0) h
AUC0-last [1, 9]: 405.6 ± 94.8 ng·h/mL
AUC0-∞ [1, 9]: 466.2 ± 129.9 ng·h/mL
CL [1, 9]: 223.1 ± 62.2 L/h
Cmax [1, 9]: 56.5 ± 18.2 ng/mL
T1/2 [1, 9]: 5.3 ± 0.3 h
Vd [1, 9]: 1,704.0±385.8 L
Tmax ([1]; single dose 200 mg, N=3): 2.0 (2.0–2.0) h
AUC0-last [1, 10]: 2,339.6±479.9 ng•hr/mL
AUC0-∞ [1, 10]: 2,955.0±564.0 ng•hr/mL
CL [1, 10]: 68.9 ± 13.2 L/h
Cmax [1, 10]: 333.0 ± 35.4 ng/mL
T1/2 [1, 10]: 12.2 ± 3.5 h
Vd [1, 10]: 1,250.1±579.7 L
Tmax ([1]; single dose 300 mg, N=3): 1.5 (1.5–2.0) h
AUC0-last [1, 11]: 2,814.0±764.5 ng•hr/mL
AUC0-∞ [1, 11]: 3,243.8±776.1 ng•hr/mL
CL [1, 11]: 95.2 ± 22.8 L/h
Cmax [1, 11]: 552.5 ± 388.2 ng/mL
T1/2 [1, 11]: 9.2 ± 1.0 h
Vd [1, 11]: 1,286.1±438.6 L
Tmax ([1]; single dose 400 mg, N=15): 2.0 (1.0–8.0) h
AUC0-last [1, 12]: 3,581.9±1,868.5 ng•hr/mL
AUC0-∞ [1, 12]: 4,962.1±3,141.7 ng•hr/mL
CL [1, 12]: 127.4 ± 117.6 L/h
Cmax [1, 12]: 566.4 ± 372.0 ng/mL
T1/2 [1, 12]: 13.3 ± 6.3 h
Vd [1, 12]: 2,097.2±1,506.8 L
Tmax ([1]; single dose 500 mg, N=12): 1.8 (0.5–4.0) h
AUC0-last [1, 13]: 3,791.0±2,741.1 ng•hr/mL
AUC0-∞ [1, 13]: 6,483.8±5,008.4 ng•hr/mL
CL [1, 13]: 200.5 ± 300.1 L/h
Cmax [1, 13]: 514.5 ± 316.4 ng/mL
T1/2 [1, 13]: 28.0 ± 33.8 h
Vd [1, 13]: 7,166.6±12,246.1 L
Tmax ([1]; single dose 650 mg, N=6): 2.0 (1.0–6.0) h
AUC0-last [1, 14]: 4,652.1±3,442.1 ng•hr/mL
AUC0-∞ [1, 14]: 7,648.4±3,028.7 ng•hr/mL
CL [1, 14]: 97.7 ± 39.2 L/h
Cmax [1, 14]: 828.5 ± 849.0 ng/mL
T1/2 [1, 14]: 29.7 ± 32.2 h
Vd [1, 14]: 3,873.8±3,378.1 L
time to Cmax, range over doses ([1]; single dose, all doses): 1.5 to 2.0 h
T1/2, range over doses ([2]; 200–650 mg doses): 8 to 13 h
AUC0-∞ [2, 15]: 956.9 ng·h/mL
CL [2, 15]: 148.5 L/h
T1/2 [2, 15]: 6.2 h
Tmax [2, 15]: 1.0(0–2.0) h
Vd [2, 15]: 1323.3 L
AUC0-last [2, 16]: 920.4 ± 349.2 ng·h/mL
Cavg [2, 16]: 76.7 ± 29.1 ng/mL
Cmax [2, 16]: 130.3 ± 70.3 ng/mL
Cmin [2, 16]: 54.5 ± 32.1 ng/mL
Tmax ([2]; multi-dosing 200 mg twice daily, N=3): 4.0 (2.0–4.0) h
AUC0-last [2, 17]: 3,940.9±2,689.0 ng•hr/mL
AUC0-∞ [2, 17]: 6,571.6±3,241.2 ng•hr/mL
CL [2, 17]: 66.1 ± 45.1 L/h
Cavg [2, 17]: 328.4 ± 224.1 ng/mL
Cmax [2, 17]: 447.0 ± 258.8 ng/mL
Cmin [2, 17]: 207.0 ± 152.7 ng/mL
T1/2 [2, 17]: 9.6 ± 4.2 h
Vd [2, 17]: 1,050.0±1,020.6 L
Tmax ([2]; multi-dosing 300 mg twice daily, N=3): 1.5 (1.0–2.0) h
AUC0-last [2, 18]: 6,013.9±3,058.1 ng•hr/mL
AUC0-∞ [2, 18]: 9,728.6±1,648.2 ng•hr/mL
CL [2, 18]: 57.3 ± 29.1 L/h
Cavg [2, 18]: 501.2 ± 254.8 ng/mL
Cmax [2, 18]: 1,519.0±1,132.8 ng/mL
Cmin [2, 18]: 288.0 ± 117.4 ng/mL
T1/2 [2, 18]: 10.4 ± 7.8 h
Vd [2, 18]: 1,019.6±1,077.5 L
Tmax ([2]; multi-dosing 400 mg twice daily, N=15): 2.0 (0–8.0) h
AUC0-last [2, 19]: 5,245.7±2,194.4 ng•hr/mL
AUC0-∞ [2, 19]: 10,577.7±5,867.6 ng•hr/mL
CL [2, 19]: 99.5 ± 70.4 L/h
Cavg [2, 19]: 437.1 ± 182.9 ng/mL
Cmax [2, 19]: 767.9 ± 338.1 ng/mL
Cmin [2, 19]: 251.6 ± 127.0 ng/mL
T1/2 [2, 19]: 13.0 ± 11.8 h
Vd [2, 19]: 2,000.6±3,169.6 L
Tmax ([2]; multi-dosing 500 mg twice daily, N=12): 1.8 (1.0–6.0) h
AUC0-last [2, 20]: 7,819.8±1,942.3 ng•hr/mL
AUC0-∞ [2, 20]: 12,780.6±3,894.7 ng•hr/mL
CL [2, 20]: 67.7 ± 17.2 L/h
Cavg [2, 20]: 651.6 ± 161.9 ng/mL
Cmax [2, 20]: 1,396.0±534.8 ng/mL
Cmin [2, 20]: 378.3 ± 132.0 ng/mL
T1/2 [2, 20]: 8.4 ± 2.8 h
Vd [2, 20]: 811.3 ± 326.9 L
Tmax ([2]; multi-dosing 650 mg twice daily, N=6): 2.0 (1.5–8) h
AUC0-last [2, 21]: 4,615.7±1,599.7 ng•hr/mL
AUC0-∞ [2, 21]: 8,193.3±3,211.2 ng•hr/mL
CL [2, 21]: 156.3 ± 55.6 L/h
Cavg [2, 21]: 384.6 ± 133.3 ng/mL
Cmax [2, 21]: 650.8 ± 234.7 ng/mL
Cmin [2, 21]: 214.3 ± 84.8 ng/mL
T1/2 [2, 21]: 9.2 ± 1.9 h
Vd [2, 21]: 2,021.8±635.7 L
time to maximum concentration, range over doses ([2]; multiple dosing, 300, 400, 500, and 650 mg doses): 1.5 to 2.0 h
deaths during the whole study ([3]; 100 mg group): 2 deaths
deaths during the whole study ([3]; 200 mg group): 3 deaths
deaths during the whole study ([3]; 300 mg group): 1 deaths
deaths during the whole study ([3]; 400 mg group): 1 deaths
partial response in patients with brain metastases ([3]; 500 mg, 12 patients): 16.7% and 16%
partial response in patients with brain metastases ([3]; 650 mg, 6 patients): 50%
stable disease as best response ([3]; 41 patients, RECIST 1.1): 46.3%
deaths during the whole study (treatment phase and follow-up period) ([3]; all doses): 7 deaths
survival rate at 1-year ([3]; all doses): 88.2%
median PFS ([3]; all doses, Kaplan–Meier, 95%CI 4.7, 12.1): 9.9 months
median OS ([3]; all doses, Kaplan–Meier, 95%CI 12.3, 22.5): 14.6 months
patients with brain metastases who achieved partial response on these metastases ([3]; of the 18 patients with brain metastases): 5 patients
bradycardia [4]: 1 patient
decreased blood pressure of <90/60 mmHg [4]: occurred in all patients
dose reduction due to cardiovascular events [4]: 1 patient
IC50 [5]: 19.9 nM
inhibition of growth of human A431 tumor cells [6]: inhibits in a dose-dependent manner
antitumor activity in nude xenograft model [7]: inhibiting EGFR phosphorylation
average clearance (CL) T1/2 ([8]; dose range 25–500 mg): 8 to 12 h
tolerability ([8]; phase Ia): well tolerated
